# Published values of several laboratories.
# Each line is one published result; the experiments were not run side by side.
# CA9: Carbonic anhydrase 9 (CA9, Homo sapiens, UniProt Q16790)
# Pancreatic alpha-amylase: Pancreatic alpha-amylase (Homo sapiens, UniProt P04746)
# MAOB: Amine oxidase [flavin-containing] B (MAOB, Homo sapiens, UniProt P27338)
# ALDH1A3: Retinaldehyde dehydrogenase 3 (ALDH1A3, Homo sapiens, UniProt P47895)
# CHRM4: Muscarinic acetylcholine receptor M4 (CHRM4, Homo sapiens, UniProt P08173)
# GLO1: Lactoylglutathione lyase (GLO1, Homo sapiens, UniProt Q04760)
# PADI4: Protein-arginine deiminase type-4 (PADI4, Homo sapiens, UniProt Q9UM07)
# Comt: Catechol O-methyltransferase (Comt, Rattus norvegicus, UniProt P22734)
# HDAC9: Histone deacetylase 9 (HDAC9, Homo sapiens, UniProt Q9UKV0)
target,read-out,action,technique,setting,IC50 [µM],SMILES
CA9,enzyme activity,inhibitor,,,4.38,O=C(O)c1ccc(Nc2nc(-c3cc4cc(Br)ccc4oc3=O)cs2)cc1
"Cyclin-dependent kinase 18, with cyclin Y (CDK18, Homo sapiens, UniProt Q07002)",enzyme activity,inhibitor,,,> 1,Cc1cc(O)c(-c2ccc([C@@H](C)CN(C)C)cc2)c2c1[nH]c(=O)c1sccc12
Pancreatic alpha-amylase,enzyme activity,inhibitor,absorbance,,50,COc1cc(/C=N/NC(=S)N/N=C/c2ccc(N(C)C)cc2)ccc1Oc1ccnc2cc(Cl)ccc12
MAOB,enzyme activity,inhibitor,,,0.029,O=C(Nc1ccc(Cl)c(F)c1)c1ccc2c(c1)C(=O)NC2=O
ALDH1A3,enzyme activity,inhibitor,,,< 10,OC[C@H]1O[C@@H](Oc2ccc(O)c3cccc(O)c23)[C@H](O)[C@@H](O)[C@@H]1O
Pancreatic alpha-amylase,enzyme activity,inhibitor,absorbance,,46.4,COc1cc(/C=N/NC(=S)NN=Cc2ccc(CO)o2)ccc1Oc1ccnc2cc(Cl)ccc12
CHRM4,ligand displacement,,radioligand,cell membranes,> 30,O=C(CCNC(=O)CNC(=O)CC(c1ccccc1)(c1ccccc1)c1ccccc1)NC[C@@H]1CCCN(Cc2ccc(F)nc2)C1
GLO1,enzyme activity,inhibitor,,,0.952,O=C(N[C@@H](CSCc1ccc([N+](=O)[O-])cc1)C(=O)NO)c1ccccc1
Pancreatic alpha-amylase,enzyme activity,inhibitor,absorbance,,53,COc1cc(/C=N/NC(=S)N/N=C\c2ccc([N+](=O)[O-])cc2)ccc1Oc1ccnc2cc(Cl)ccc12
PADI4,enzyme activity,inhibitor,fluorescence,with preincubation,1.06,CN(C)c1ccc2cc(C(=O)N[C@@H](CCCNC(=N)CCl)c3nc4ccccc4[nH]3)ccc2c1
Comt,enzyme activity,inhibitor,,,709,O=C(O)c1cc(O)c(O)c(O)c1
MAOB,enzyme activity,inhibitor,,,0.012,O=C(Nc1ccc(Cl)c(Br)c1)c1ccc2c(c1)C(=O)NC2=O
HDAC9,enzyme activity,inhibitor,,,> 10,COc1ccc(N(Cc2csc(-c3ccc(C)cc3)n2)C(=O)CCCCCC(=O)NO)cc1
PADI4,enzyme activity,inhibitor,fluorescence,with preincubation,2.19,Cc1ccc(COc2ccc3ccc(C(=O)N[C@@H](CCCNC(=N)CCl)C(=O)NCc4ccccc4)cc3c2)cc1
GLO1,enzyme activity,inhibitor,,,454,O=C(N[C@@H](CSCc1nc2cc([N+](=O)[O-])ccc2[nH]1)C(=O)NO)c1ccccc1
CA9,enzyme activity,inhibitor,,,1.69,CS(=O)(=O)Nc1ccc(Nc2nc(-c3cc4ccccc4oc3=O)cs2)cc1Oc1ccccc1
HDAC9,enzyme activity,inhibitor,,,0.677,O=C(NO)c1ccc(Cn2cnc3c(Nc4cccc([N+](=O)[O-])c4)ncnc32)cc1
PADI4,enzyme activity,inhibitor,fluorescence,with preincubation,0.708,N=C(CCl)NCCC[C@H](NC(=O)c1cccc(-c2ccc(B(O)O)cc2)c1)C(=O)NCc1ccccc1
Comt,enzyme activity,inhibitor,,,16.2,C[C@@]12C[C@@]3(O)O[C@@H](O1)[C@]1(COC(=O)c4ccccc4)[C@H]3C[C@@]12O[C@@H]1O[C@H](COC(=O)c2cc(O)c(O)c(O)c2)[C@@H](O)[C@H](O)[C@H]1O
MAOB,enzyme activity,inhibitor,,,3.25,O=C(Nc1ccccc1)c1ccc2c(c1)C(=O)NC2=O
ALDH1A3,enzyme activity,inhibitor,,,14.9,Cc1ccc(-c2cccc(C=O)c2)c(C)c1
"Beta-1 adrenergic receptor (ADRB1, Homo sapiens, UniProt P08588)",cAMP,antagonist,,,6.75,CN1CCC(CNc2ccc3ncc(-c4cccc(OC(F)(F)F)c4)n3n2)CC1
CA9,enzyme activity,inhibitor,,,5.74,CS(=O)(=O)Nc1ccc(Nc2nc(-c3cc4cc(Br)ccc4oc3=O)cs2)cc1Oc1ccccc1
HDAC9,enzyme activity,inhibitor,,,> 10,COc1ccc(N(Cc2csc(-c3ccccc3)n2)C(=O)CCCCCC(=O)NO)cc1
Pancreatic alpha-amylase,enzyme activity,inhibitor,absorbance,,53.6,COc1cc(/C=N/NC(=S)NN=Cc2sccc2C)ccc1Oc1ccnc2cc(Cl)ccc12
MAOB,enzyme activity,inhibitor,,,0.29,O=C(Nc1cccc(Cl)c1)c1ccc2c(c1)C(=O)NC2=O
PADI4,enzyme activity,inhibitor,fluorescence,with preincubation,0.393,N=C(CCl)NCCC[C@H](NC(=O)c1ccc2cc(Br)ccc2c1)C(=O)NCc1ccccc1
MAOB,enzyme activity,inhibitor,,,0.015,O=C(Nc1ccc(F)c(Cl)c1)c1ccc2c(c1)C(=O)NC2=O
"Endothelin receptor type B (EDNRB, Homo sapiens, UniProt P24530)",ligand displacement,,radioligand,cell membranes,0.00329,CCCC[C@@H](NC(=O)[C@@H](Cc1cn(C(=O)OC)c2ccccc12)NC(=O)[C@H](CC(C)(C)C)NC(=O)N1[C@H](C)CCC[C@@H]1C)C(=O)O
PADI4,enzyme activity,inhibitor,fluorescence,with preincubation,2.2,N=C(CCl)NCCC[C@H](NC(=O)c1ccc(B(O)O)cc1)c1nc2ccccc2[nH]1
Pancreatic alpha-amylase,enzyme activity,inhibitor,absorbance,,46.4,COc1cc(/C=N/NC(=S)N/N=C/c2ccccc2)ccc1Oc1ccnc2cc(Cl)ccc12
ALDH1A3,enzyme activity,inhibitor,,,43.5,Cc1ccc(-c2ccccc2C=O)c(C)c1
PADI4,enzyme activity,inhibitor,fluorescence,with preincubation,0.524,N=C(CCl)NCCC[C@H](NC(=O)c1cccc(-c2ccc(O)cc2)c1)C(=O)NCc1ccccc1
Pancreatic alpha-amylase,enzyme activity,inhibitor,absorbance,,50.5,COc1cc(/C=N/NC(=S)N/N=C/c2ccc(Br)cc2)ccc1Oc1ccnc2cc(Cl)ccc12
CHRM4,ligand displacement,,radioligand,cell membranes,13.5,O=C(CCNC(=O)CNC(=O)CC(c1ccccc1)(c1ccccc1)c1ccccc1)NC[C@H]1CCCN(Cc2ccc(F)cc2)C1
PADI4,enzyme activity,inhibitor,fluorescence,with preincubation,0.426,N=C(CCl)NCCC[C@H](NC(=O)c1cccc(-c2ccc(O)cc2)c1)c1nc2ccccc2[nH]1
Pancreatic alpha-amylase,enzyme activity,inhibitor,absorbance,,45.7,COc1cc(/C=N/NC(=S)N/N=C\c2ccc(Cl)c(Cl)c2)ccc1Oc1ccnc2cc(Cl)ccc12
PADI4,enzyme activity,inhibitor,fluorescence,with preincubation,0.342,N=C(CCl)NCCC[C@H](NC(=O)c1cnc2cc(O)ccc2c1)C(=O)NCc1ccccc1
ALDH1A3,enzyme activity,inhibitor,,,< 10,Nc1nc2c(s1)C(c1ccccc1Cl)CC(=O)N2 (stereo not drawn)
